Consider seven molecules from article PMC3947313 (Journal of neurochemistry, 2013).

Common to all, as to format: biochemical
In series [1] the test system is ERK2-pT202pY204. Kind of series: Enzyme-coupled. To be noted: for decrease of kcat/Km (activity) toward phospho-ERK protein: STEP variant compared to wild-type STEP, pH 7.0, 25°C; for effect of mutation on activity toward phospho-ERK protein (in words): compared to the respective wild-type phosphatase. The method in brief:
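Phospho-ERK2 protein was prepared using ERK2 and MEK1 expression plasmids. Initial rates were fitted to Michaelis-Menten for Km and kcat. At substrate << Km, kcat/Km came from first-order progress-curve fitting. Values are mean ± standard error.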

In series [2] the test system is ERK pT202pY204 phospho-peptide. The note with it: for decrease of activity toward phospho-ERK peptide: STEP mutant compared to wild-type STEP, 37°C, pH 6.0. In a few lines: (§1)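 Synthetic, HPLC-purified Tyr(P)-containing peptides were dephosphorylated at 37°C in 50 mM succinic buffer (pH 6.0), 1 mM EDTA and 2 mM DTT, ionic strength 0.15 M (NaCl). Released phosphate was measured with BIOMOL Green at 620 nm. Hydrolysis was also followed continuously by tyrosine fluorescence (excitation 280 nm, emission 305 nm). Michaelis-Menten fits gave kinetic parameters (mean ± standard error).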

Series [3] in a line: Activity of STEP variants toward pNPP. To be noted: compared to wild-type STEP; 37°C, pH 6.0. In a few lines:
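Phosphatase variants hydrolysed pNPP at 37°C in 50 mM succinic buffer (pH 6.0) with 1 mM EDTA, 2 mM DTT and ionic strength adjusted to 0.15 M with NaCl. Reactions were stopped with 1 M NaOH and read at 405 nm. Kinetic parameters came from Michaelis-Menten fits, reported as mean ± standard error.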

For series [4], the system named is p38-derived phospho-peptide. The series is described as follows: Activity of STEP variants toward the p38-derived phospho-peptide. The note with it: STEP mutant compared to wild-type STEP. In a few lines:
as §1

B1: S245E: S245E STEP phosphorylation mimic mutation (protein, UniProt P54829 1-565, looked up, variant S245E)
Tyrosine-protein phosphatase …: MNYEGARSERENHAADDSEGGALDMCCSERLPGLPQPIVMEALDEAEGLQDSQREMPPPPPPSPPSDPAQKPPPRGAGSHSLTVRSSLCLFAASQFLLACGVLWFSGYGHIWSQNATNLVSSLLTLLKQLEPTAWLDSGTWGVPSLLLVFLSVGLVLVTTLVWHLLRTPPEPPTPLPPEDRRQSVSRQPSFTYSEWMEEKIEDDFLDLDPVPETPVFDCVMDIKPEADPTSLTVKSMGLQERRGENVSLTLDMCTPGCNEEGFGYLMSPREESAREYLLSASRVLQAEELHEKALDPFLLQAEFFEIPMNFVDPKEYDIPGLVRKNRYKTILPNPHSRVCLTSPDPDDPLSSYINANYIRGYGGEEKVYIATQGPIVSTVADFWRMVWQEHTPIIVMITNIEEMNEKCTEYWPEEQVAYDGVEITVQKVIHTEDYRLRLISLKSGTEERGLKHYWFTSWPDQKTPDRAPPLLHLVREVEEAAQQEGPHCAPIIVHCSAGIGRTGCFIATSICCQQLRQEGVVDILKTTCQLRQDRGGMIQTCEQYQFVHHVMSLYEKQLSHQSPE
With B1, the “decrease of kcat/Km (activity) toward phospho-ERK protein” value (from here on “decrease of kcat/Km”) in series [1] stood at 50 fold. The “effect of mutation on activity toward phospho-ERK peptide (in words)” value in series [2] (compared to wild-type STEP) is on record as “did not affect”. For the same molecule, in series [3], the “effect of mutation on activity toward pNPP (in words)” value is “did not affect”.

B2: T330A: STEP pY-binding loop mutant T330A (protein, UniProt P54829 1-565, looked up, variant T330A)
Tyrosine-protein phosphatase …: MNYEGARSERENHAADDSEGGALDMCCSERLPGLPQPIVMEALDEAEGLQDSQREMPPPPPPSPPSDPAQKPPPRGAGSHSLTVRSSLCLFAASQFLLACGVLWFSGYGHIWSQNATNLVSSLLTLLKQLEPTAWLDSGTWGVPSLLLVFLSVGLVLVTTLVWHLLRTPPEPPTPLPPEDRRQSVSRQPSFTYSEWMEEKIEDDFLDLDPVPETPVFDCVMDIKPEADPTSLTVKSMGLQERRGSNVSLTLDMCTPGCNEEGFGYLMSPREESAREYLLSASRVLQAEELHEKALDPFLLQAEFFEIPMNFVDPKEYDIPGLVRKNRYKAILPNPHSRVCLTSPDPDDPLSSYINANYIRGYGGEEKVYIATQGPIVSTVADFWRMVWQEHTPIIVMITNIEEMNEKCTEYWPEEQVAYDGVEITVQKVIHTEDYRLRLISLKSGTEERGLKHYWFTSWPDQKTPDRAPPLLHLVREVEEAAQQEGPHCAPIIVHCSAGIGRTGCFIATSICCQQLRQEGVVDILKTTCQLRQDRGGMIQTCEQYQFVHHVMSLYEKQLSHQSPE
As for B2, the “effect of mutation on activity toward phospho-ERK peptide (in words)” value in series [2] (compared to wild-type STEP) is “did not affect”. In series [3], the “effect of mutation on activity toward pNPP (in words)” value was “did not affect”.

B3: Q462F: STEP WPD-loop mutant Q462F (protein, UniProt P54829 1-565, looked up, variant Q462F)
Tyrosine-protein phosphatase …: MNYEGARSERENHAADDSEGGALDMCCSERLPGLPQPIVMEALDEAEGLQDSQREMPPPPPPSPPSDPAQKPPPRGAGSHSLTVRSSLCLFAASQFLLACGVLWFSGYGHIWSQNATNLVSSLLTLLKQLEPTAWLDSGTWGVPSLLLVFLSVGLVLVTTLVWHLLRTPPEPPTPLPPEDRRQSVSRQPSFTYSEWMEEKIEDDFLDLDPVPETPVFDCVMDIKPEADPTSLTVKSMGLQERRGSNVSLTLDMCTPGCNEEGFGYLMSPREESAREYLLSASRVLQAEELHEKALDPFLLQAEFFEIPMNFVDPKEYDIPGLVRKNRYKTILPNPHSRVCLTSPDPDDPLSSYINANYIRGYGGEEKVYIATQGPIVSTVADFWRMVWQEHTPIIVMITNIEEMNEKCTEYWPEEQVAYDGVEITVQKVIHTEDYRLRLISLKSGTEERGLKHYWFTSWPDFKTPDRAPPLLHLVREVEEAAQQEGPHCAPIIVHCSAGIGRTGCFIATSICCQQLRQEGVVDILKTTCQLRQDRGGMIQTCEQYQFVHHVMSLYEKQLSHQSPE
On to B3, for which the “effect of mutation on activity toward phospho-ERK protein (in words)” value in series [1] is “increase”. Further, the “effect of mutation on Km for the phospho-ERK-peptide (in words)” value in series [2] (compared to wild-type STEP) is on record as “significantly lower”.

B4: K463Q: STEP WPD-loop mutant K463Q (protein, UniProt P54829 1-565, looked up, variant K463Q)
Tyrosine-protein phosphatase …: MNYEGARSERENHAADDSEGGALDMCCSERLPGLPQPIVMEALDEAEGLQDSQREMPPPPPPSPPSDPAQKPPPRGAGSHSLTVRSSLCLFAASQFLLACGVLWFSGYGHIWSQNATNLVSSLLTLLKQLEPTAWLDSGTWGVPSLLLVFLSVGLVLVTTLVWHLLRTPPEPPTPLPPEDRRQSVSRQPSFTYSEWMEEKIEDDFLDLDPVPETPVFDCVMDIKPEADPTSLTVKSMGLQERRGSNVSLTLDMCTPGCNEEGFGYLMSPREESAREYLLSASRVLQAEELHEKALDPFLLQAEFFEIPMNFVDPKEYDIPGLVRKNRYKTILPNPHSRVCLTSPDPDDPLSSYINANYIRGYGGEEKVYIATQGPIVSTVADFWRMVWQEHTPIIVMITNIEEMNEKCTEYWPEEQVAYDGVEITVQKVIHTEDYRLRLISLKSGTEERGLKHYWFTSWPDQQTPDRAPPLLHLVREVEEAAQQEGPHCAPIIVHCSAGIGRTGCFIATSICCQQLRQEGVVDILKTTCQLRQDRGGMIQTCEQYQFVHHVMSLYEKQLSHQSPE
As for B4, in series [1], the “decrease of kcat/Km” value is “more than 4 fold”. In series [2], the “decrease of activity toward phospho-ERK peptide” value is “more than 4 fold”.

B5: T330D: STEP pY-binding loop mutant T330D (protein, UniProt P54829 1-565, looked up, variant T330D)
Tyrosine-protein phosphatase …: MNYEGARSERENHAADDSEGGALDMCCSERLPGLPQPIVMEALDEAEGLQDSQREMPPPPPPSPPSDPAQKPPPRGAGSHSLTVRSSLCLFAASQFLLACGVLWFSGYGHIWSQNATNLVSSLLTLLKQLEPTAWLDSGTWGVPSLLLVFLSVGLVLVTTLVWHLLRTPPEPPTPLPPEDRRQSVSRQPSFTYSEWMEEKIEDDFLDLDPVPETPVFDCVMDIKPEADPTSLTVKSMGLQERRGSNVSLTLDMCTPGCNEEGFGYLMSPREESAREYLLSASRVLQAEELHEKALDPFLLQAEFFEIPMNFVDPKEYDIPGLVRKNRYKDILPNPHSRVCLTSPDPDDPLSSYINANYIRGYGGEEKVYIATQGPIVSTVADFWRMVWQEHTPIIVMITNIEEMNEKCTEYWPEEQVAYDGVEITVQKVIHTEDYRLRLISLKSGTEERGLKHYWFTSWPDQKTPDRAPPLLHLVREVEEAAQQEGPHCAPIIVHCSAGIGRTGCFIATSICCQQLRQEGVVDILKTTCQLRQDRGGMIQTCEQYQFVHHVMSLYEKQLSHQSPE
Regarding B5, the “increase of kcat/Km toward phospho-ERK protein” value in series [1] (STEP mutant compared to wild-type STEP) is 1.3 fold. The “increase of activity toward p38-derived phospho-peptide” value in series [4] was 2–3 fold. The “effect of mutation on activity toward pNPP (in words)” value in series [3] was “did not affect”.

B6: K329A: STEP pY-binding loop mutant K329A (protein, UniProt P54829 1-565, looked up, variant K329A)
Tyrosine-protein phosphatase …: MNYEGARSERENHAADDSEGGALDMCCSERLPGLPQPIVMEALDEAEGLQDSQREMPPPPPPSPPSDPAQKPPPRGAGSHSLTVRSSLCLFAASQFLLACGVLWFSGYGHIWSQNATNLVSSLLTLLKQLEPTAWLDSGTWGVPSLLLVFLSVGLVLVTTLVWHLLRTPPEPPTPLPPEDRRQSVSRQPSFTYSEWMEEKIEDDFLDLDPVPETPVFDCVMDIKPEADPTSLTVKSMGLQERRGSNVSLTLDMCTPGCNEEGFGYLMSPREESAREYLLSASRVLQAEELHEKALDPFLLQAEFFEIPMNFVDPKEYDIPGLVRKNRYATILPNPHSRVCLTSPDPDDPLSSYINANYIRGYGGEEKVYIATQGPIVSTVADFWRMVWQEHTPIIVMITNIEEMNEKCTEYWPEEQVAYDGVEITVQKVIHTEDYRLRLISLKSGTEERGLKHYWFTSWPDQKTPDRAPPLLHLVREVEEAAQQEGPHCAPIIVHCSAGIGRTGCFIATSICCQQLRQEGVVDILKTTCQLRQDRGGMIQTCEQYQFVHHVMSLYEKQLSHQSPE
Turning to B6, the “effect of mutation on activity toward phospho-ERK protein (in words)” value in series [1] was “did not affect”. Also, the “effect of mutation on activity toward phospho-ERK peptide (in words)” value in series [2] (compared to wild-type STEP) is “weakly”. Moreover, the “effect of mutation on activity toward pNPP (in words)” value in series [3] is reported as “weakly”.

B7: F311A: STEP second-site loop mutant F311A (protein, UniProt P54829 1-565, looked up, variant F311A)
Tyrosine-protein phosphatase …: MNYEGARSERENHAADDSEGGALDMCCSERLPGLPQPIVMEALDEAEGLQDSQREMPPPPPPSPPSDPAQKPPPRGAGSHSLTVRSSLCLFAASQFLLACGVLWFSGYGHIWSQNATNLVSSLLTLLKQLEPTAWLDSGTWGVPSLLLVFLSVGLVLVTTLVWHLLRTPPEPPTPLPPEDRRQSVSRQPSFTYSEWMEEKIEDDFLDLDPVPETPVFDCVMDIKPEADPTSLTVKSMGLQERRGSNVSLTLDMCTPGCNEEGFGYLMSPREESAREYLLSASRVLQAEELHEKALDPFLLQAEFFEIPMNAVDPKEYDIPGLVRKNRYKTILPNPHSRVCLTSPDPDDPLSSYINANYIRGYGGEEKVYIATQGPIVSTVADFWRMVWQEHTPIIVMITNIEEMNEKCTEYWPEEQVAYDGVEITVQKVIHTEDYRLRLISLKSGTEERGLKHYWFTSWPDQKTPDRAPPLLHLVREVEEAAQQEGPHCAPIIVHCSAGIGRTGCFIATSICCQQLRQEGVVDILKTTCQLRQDRGGMIQTCEQYQFVHHVMSLYEKQLSHQSPE
In the case of B7, in series [1], the “decrease of kcat/Km” value was 2 fold. The “decrease of activity toward phospho-ERK peptide” value in series [2] is given as 2 fold. Also, the “effect of mutation on activity toward pNPP (in words)” value in series [3] is given as “did not affect”.
